TRPC6 activator: mouse TRPC6 channel activation | 0.13% of 310,000 active | HEK293-TRPC6 membrane potential dye fluorescence; active compounds read high | B-score at 10 µM;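 active = B-score of the integrated fluorescence ratio above library mean plus 3 SD, and starting fluorescence ratio within library mean plus 5 SD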;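 also: higher score means more depolarization so channel activation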
TRPC4 PAM: allosteric potentiators of mouse TRPC4 channel; Q9QUQ5; HEK293 TRPC4beta/mu-opioid, DAMGO EC20, Fluo-4 Ca2+ flux; active compounds read high; B-score at 10 µM; 0.42% of 310,000 active; AID 2227;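 active = B-score of calcium response area above 5 SD of library B-scores, with initial fluorescence ratio within 5 SD of library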;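 also: B-score of integrated fluorescence ratio over time as area under calcium response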
Target sequence (Q9QUQ5 whole entry, looked up): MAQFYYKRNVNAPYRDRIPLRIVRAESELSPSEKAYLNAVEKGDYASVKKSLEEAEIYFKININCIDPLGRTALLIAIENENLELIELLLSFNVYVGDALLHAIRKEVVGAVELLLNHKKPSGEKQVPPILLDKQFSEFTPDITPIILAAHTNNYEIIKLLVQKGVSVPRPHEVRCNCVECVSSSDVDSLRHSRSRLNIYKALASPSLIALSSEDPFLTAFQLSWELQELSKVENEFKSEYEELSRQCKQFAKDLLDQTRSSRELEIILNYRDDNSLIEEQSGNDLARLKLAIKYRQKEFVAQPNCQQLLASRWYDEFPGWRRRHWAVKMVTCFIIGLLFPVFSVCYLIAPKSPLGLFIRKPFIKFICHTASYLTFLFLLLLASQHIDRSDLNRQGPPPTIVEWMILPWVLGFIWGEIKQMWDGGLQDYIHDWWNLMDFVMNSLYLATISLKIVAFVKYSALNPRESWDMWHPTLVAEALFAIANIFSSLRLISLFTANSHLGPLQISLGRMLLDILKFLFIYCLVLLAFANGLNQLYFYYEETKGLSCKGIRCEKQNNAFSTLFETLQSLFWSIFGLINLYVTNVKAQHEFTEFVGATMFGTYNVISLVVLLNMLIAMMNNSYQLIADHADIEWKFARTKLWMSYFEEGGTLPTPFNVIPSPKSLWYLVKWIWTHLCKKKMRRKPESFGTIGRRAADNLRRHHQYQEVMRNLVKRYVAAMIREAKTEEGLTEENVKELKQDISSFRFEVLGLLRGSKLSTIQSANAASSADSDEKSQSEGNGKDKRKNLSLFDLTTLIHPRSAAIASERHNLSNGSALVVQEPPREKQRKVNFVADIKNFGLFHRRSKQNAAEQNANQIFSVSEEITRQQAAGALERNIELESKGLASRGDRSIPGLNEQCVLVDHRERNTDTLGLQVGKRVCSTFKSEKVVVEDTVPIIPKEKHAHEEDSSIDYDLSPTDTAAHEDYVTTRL
TRPC4 inh: blocks the mouse TRPC4 cation channel; 0.39% of 300,000 active; B-score at 10 µM; HEK293 TRPC4beta/mu-opioid, DAMGO-evoked Fluo4 calcium flux; active compounds read low;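 active = B-score over 3 SD under the library average, no early fluorescence shift, positive overall ratio signal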
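Test system – stable TRPC4beta/mu-opioid receptor HEK293 cells · Probe or stimulus – DAMGO, a submaximal dose followed by a maximal one · Dosing – one concentration per compound · Signal – Fluo4 calcium fluorescence by kinetic imaging, 5 s 1 Hz baseline · Evaluation – per-well B score of integrated baseline-normalized Fluo4 ratio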
TRPC6 inhibitor: mouse TRPC6 channel inhibition | 1.1% of 310,000 active | HEK293-TRPC6, membrane potential dye, ACh-evoked depolarization; active compounds read low | Q61143 | B-score at 10 µM;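 active = B-score under library mean minus 3 SD, initial fluorescence not abnormally high, positive integrated signal ratio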;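 also: B-score derived from integrated fluorescence ratio over the kinetic read; more negative B-score means stronger inhibition of depolarization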
TRPC4 agonist: TRPC4 (mouse) channel activation. HEK293 TRPC4beta/mu-opioid, Fluo4 calcium fluorescence; active compounds read high. 0.49% of 310,000 active. Q9QUQ5. B-score at 10 µM. AID 2237;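 active = B-score above 5 SD of library B-scores, and initial fluorescence ratio not above library mean plus 5 SD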;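 also: positive B-score marks a calcium rise read as TRPC4 activation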
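Assay system: HEK293 stable line with TRPC4beta plus mu-opioid receptor. Times: dye 45 min RT, read 110 s. Measured by: kinetic Fluo4 calcium fluorescence. Measure: B score of integrated ratio. Controls: assay buffer as low control, maximal DAMGO as high control.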
TRPC4 spec 2: mouse TRPC4 off-target activity of TRPC6 inhibitors, second screen; HEK293 TRPC4/MOR, membrane potential dye fluorescence; channel activated by saturating DAMGO dose; shares compounds with TRPC6 inhibitor; 42% of 920 active; inhibition, % at 10 µM;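 active = compounds whose fluorescence signal differed from control wells by over 3 SD, either direction, in both duplicate plates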
TRPC4 spec: tests whether TRPC6 inhibitors also affect mouse TRPC4; HEK293 TRPC4/mu-opioid, membrane potential fluorescence; 61% of 920 active; activity change, negative = inhibition, % at 10 µM; shares compounds with TRPC6 inhibitor;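 active = rise or fall in signal beyond 3 SD of buffer-only wells in both replicate plates, either sign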;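 also: integrated kinetic ratio of fluorescence range over baseline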
HEK293 MPD ctr 2-1: second check of TRPC6 inhibitor effects in parental HEK293 cells; shares compounds with TRPC6 inhibitor; signal change vs control, % at 10 µM; 31% of 920 active; parental HEK293 membrane potential dye fluorescence; maximal acetylcholine challenge after compound addition;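 active = membrane potential signal moving either way by over 3 SD of the maximum-effect control, in both duplicate plates, meaning non-specific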
HEK293 MPD ctr-1: counter-screen for TRPC6 inhibitors: effect in parental HEK293 cells | shares compounds with TRPC6 inhibitor | parental HEK293 membrane potential dye fluorescence | membrane potential signal change, % at 10 µM | 60% of 920 active | AID 2780;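 active = membrane potential signal shifting up or down by more than 3 SD of buffer-only wells, on both duplicate plates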
HEK293 MPD ctr-2: checks TRPC6 modulator effects in parental HEK293 cells; shares compounds with TRPC6 inhibitor; membrane potential dye fluorescence; membrane potential signal change, % at 10 µM; 51% of 2,400 active;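 active = membrane potential signal moves up or down beyond 5 SD from buffer-only wells, on both duplicate plates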
HEK293 MPD ctr 2-2: second counter-screen for TRPC6 modulators: effect in parental HEK293 cells. 14% of 2,400 active. inhibition, % at 10 µM. membrane potential dye fluorescence; after compound, maximal acetylcholine stimulation. AID 488926. shares compounds with TRPC6 inhibitor;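 active = membrane potential signal drops by more than 5 SD from the mean control signal, in both duplicate plates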;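 also: plate controls were acetylcholine ECmax control wells for no effect and buffer only wells for full effect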
TRPC4 ctr mod: tests whether TRPC6 modulators also affect mouse TRPC4; shares compounds with TRPC6 inhibitor; HEK293 TRPC4/mu-opioid, membrane potential fluorescence; percent change from control (negative = decrease, positive = increase), % at 10 µM; 69% of 2,400 active; AID 488927;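 active = membrane potential signal moved up or down beyond 5 SD of buffer control wells, in both duplicate plates, actives on both sides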;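 also: plate controls were assay buffer wells for no effect and DAMGO maximal-effect wells for full effect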
TRPC4/MOR inh 2: second selectivity test of TRPC6 modulators against mouse TRPC4. shares compounds with TRPC6 inhibitor. HEK293 TRPC4/mu-opioid, membrane potential dye fluorescence; stimulated with maximal-effect DAMGO. inhibition, % at 10 µM. 55% of 2,400 active;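 active = drop in membrane potential signal beyond 5 SD of the control wells in both duplicate plates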;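 also: TRPC4 counter screen for TRPC6 hits run under conditions tuned for TRPC6 not TRPC4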
TRPC6 block conf: confirmation of mouse TRPC6 inhibitors; shares compounds with TRPC6 inhibitor; HEK293-TRPC6, membrane potential dye, ACh-evoked depolarization; inhibition, % at 10 µM; 43% of 3,300 active; AID 488960;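 active = fluorescence ratio falls more than 5 SD below the full-stimulation control mean, in both duplicate runs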;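 also: integrated fluorescence ratio of peak minus minimum over baseline after agonist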
TRPC6 act conf: confirmation of mouse TRPC6 activators; shares compounds with TRPC6 inhibitor; HEK293-TRPC6 membrane potential dye fluorescence, FDSS; activation, % at 10 µM; 11% of 2,800 active; AID 488961;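 active = ratio signal rise beyond 5 SD above unstimulated control wells' mean, seen in both duplicate runs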;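 also: plate controls were buffer EC0 wells for no effect and acetylcholine ECmax response for full effect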
* marks the source's active call; other numbers are inactive results; i = inactive; / = no result shown. Sampled rows, rich in hits. Any-hit rate of the full collection: about 2.3%.

SMILES	TRPC6 activator	TRPC4 PAM	TRPC4 inh	TRPC6 inhibitor	TRPC4 agonist	HEK293 MPD ctr-2	HEK293 MPD ctr 2-2	TRPC4 ctr mod	TRPC4/MOR inh 2	TRPC6 block conf	TRPC6 act conf	others
O=C1/C(=C\c2ccc(O)c(O)c2)C(c2ccccc2)=NN1c1ccccc1	i	i	i	i	i	/	/	/	/	/	/
O=C(C[N+]1(CC#Cc2ccccc2)CCCCC1)c1ccccc1	i	i	i	i	i	/	/	/	/	/	/
O=C(CCOc1ccccc1)NCC(c1ccco1)N1CCCCC1 (stereo unspecified)	i	i	i	-5.6*	i	i	i	12%*	i	i	/
Cc1ccc2c(c1)C1CN(C)CCC1N2C(=O)COc1ccc(N(C)S(=O)(=O)c2cccs2)cc1 (stereo unspecified)	i	i	i	-6*	i	i	i	-22%*	76%*	53%*	i
CC12CCC(C(=O)Nc3c(Cl)cccc3Cl)(C(Br)C1=O)C2(C)C (stereo unspecified)	i	i	i	-6.2*	i	i	i	i	i	i	i
CCN(CC)S(=O)(=O)c1ccc(NN=C2CCN(C)CC2)c([N+](=O)[O-])c1	i	i	i	-7.2*	i	-83%*	i	-20%*	39%*	i	i
CC(C)[C@H](Nc1nc(-c2ccccc2)nc2c1oc1ccccc12)C(=O)O	i	i	i	i	i	/	/	/	/	/	/
Cc1cccn2c(=O)c3cc(C(=O)NC4CCCC4)c(=N)n(CC4CCCO4)c3nc12 (stereo unspecified)	i	i	i	-5.8*	i	i	i	i	32%*	i	i
COc1ccc(-n2cc(CNCCCn3ccnc3)c(-c3ccccc3Cl)n2)cc1	i	i	i	i	i	/	/	/	/	/	/
N#Cc1ccncc1S(=O)c1ccc(Cl)cc1 (stereo unspecified)	i	i	i	i	i	/	/	/	/	/	/
N=c1c2c(-c3ccccc3)c(-c3ccccc3)n(Cc3ccco3)c2ncn1CCO	i	i	i	-6.6*	i	123%*	i	16%*	80%*	43%*	/
COc1ccc(OC)c(-n2c(=S)[nH]c3c(sc(=S)n3-c3ccccc3)c2=O)c1	i	i	i	i	i	/	/	/	/	/	/
CCOC(=O)N1CCc2c(sc(NC(=O)CN3CCN(C)CC3)c2C(=O)Nc2ccccc2)C1	i	i	i	-5.3*	i	-83%*	i	-24%*	46%*	i	i
CN(C)CCCN(C(=O)c1ccc(S(=O)(=O)N2CCc3ccccc3C2)cc1)c1nc2c(F)cccc2s1	i	i	i	i	i	/	/	/	/	/	/

Compound activity as filed in PubChem.
